Measured values as given in ChEMBL document CHEMBL4689842, “EUbOPEN Chemogenomics Library wave 1” (2021).
Several values for one entry are separate records, joined by “and”; a condition that tells them apart may be missing. Equal entries are not always repeated.

Tested on: U2OS
Test: Multiplex assay against U2OS
Assay type: toxicity, cell-based
Details: human
How it was run: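 With compound added, live cells were imaged on a CQ1 microscope at 37°C and 5% CO2; staining with Hoechst33342, BioTracker Green Microtubule Cytoskeleton Dye, MitoTracker Red and Annexin V Alexa Fluor 680 had been done at seeding. The CellPathfinder machine-learning gating scheme split cells into Hoechst high-intensity objects or normal cells, normal cells into healthy, pyknosed or fragmented nuclei, and pyknosed cells into mitotic or apoptotic. The tubulin, mitochondrial-mass and membrane-permeability phenotypes are per cents of healthy-nucleus cells.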

[1] = 12 h, 1 µM, compound concentration 1 uM, replicate 1
[2] = 12 h, 1 µM, compound concentration 1 uM, replicate 2
[3] = 12 h, 10 µM, compound concentration 10 uM, replicate 1
[4] = 12 h, 10 µM, compound concentration 10 uM, replicate 2
[5] = 24 h, 1 µM, compound concentration 1 uM, replicate 1
[6] = 24 h, 1 µM, compound concentration 1 uM, replicate 2
[7] = 24 h, 10 µM, compound concentration 10 uM, replicate 1
[8] = 24 h, 10 µM, compound concentration 10 uM, replicate 2
[9] = 48 h, 1 µM, compound concentration 1 uM, replicate 1
[10] = 48 h, 1 µM, compound concentration 1 uM, replicate 2
[11] = 48 h, 10 µM, compound concentration 10 uM, replicate 1
[12] = 48 h, 10 µM, compound concentration 10 uM, replicate 2

## Cc1[nH]c(/C=C2\C(=O)Nc3ccc(S(=O)(=O)N(C)c4cccc(Cl)c4)cc32)c(C)c1C(=O)N1CCN(C)CC1
[1]
  Population Apoptotic (%): 66%
  Population Fragmented Nuclei (%): 13%
  Population Mitochondria Different-Phenotype (%): 58%
  Population Mitotic Cells (%): 33%
  Population Pyknosed Nuclei (%): 9%
  Population Tubulin-Different-Phenotype (%): 80%
  Total Cell Count: 305
[2]
  Population Apoptotic (%): 100%
  Population Fragmented Nuclei (%): 16%
  Population Healthy Nuclei (%): 77%
  Population Hoechst High Intensity Objects (%): 12%
  Population Membrane Permeable-Phenotype (%): 12%
  Population Mitochondria Different-Phenotype (%): 42%
  Population Mitotic Cells (%): 0%
  Population Normal (%): 87%
  Population Pyknosed Nuclei (%): 6%
  Population Tubulin-Different-Phenotype (%): 68%
  Total Cell Count: 90
[3]
  Population Apoptotic (%): 60%
  Population Fragmented Nuclei (%): 12%
  Population Healthy Nuclei (%): 76%
  Population Hoechst High Intensity Objects (%): 8%
  Population Membrane Permeable-Phenotype (%): 24%
  Population Mitochondria Different-Phenotype (%): 68%
  Population Mitotic Cells (%): 40%
  Population Normal (%): 91%
  Population Pyknosed Nuclei (%): 11%
  Total Cell Count: 147
[4]
  Population Apoptotic (%): 25%
  Population Fragmented Nuclei (%): 10%
  Population Healthy Nuclei (%): 74%
  Population Hoechst High Intensity Objects (%): 12%
  Population Membrane Permeable-Phenotype (%): 40%
  Population Mitochondria Different-Phenotype (%): 97%
  Population Mitotic Cells (%): 75%
  Population Normal (%): 87%
  Population Pyknosed Nuclei (%): 16%
  Population Tubulin-Different-Phenotype (%): 100%
  Total Cell Count: 70
[5]
  Population Apoptotic (%): 73%
  Population Fragmented Nuclei (%): 11%
  Population Healthy Nuclei (%): 77%
  Population Hoechst High Intensity Objects (%): 9%
  Population Membrane Permeable-Phenotype (%): 7%
  Population Mitochondria Different-Phenotype (%): 51%
  Population Mitotic Cells (%): 26%
  Population Normal (%): 90%
  Population Pyknosed Nuclei (%): 11%
  Population Tubulin-Different-Phenotype (%): 61%
  Total Cell Count: 272
[6]
  Population Apoptotic (%): 100%
  Population Fragmented Nuclei (%): 18%
  Population Healthy Nuclei (%): 72%
  Population Hoechst High Intensity Objects (%): 8%
  Population Membrane Permeable-Phenotype (%): 10%
  Population Mitochondria Different-Phenotype (%): 40%
  Population Mitotic Cells (%): 0%
  Population Normal (%): 91%
  Population Pyknosed Nuclei (%): 9%
  Population Tubulin-Different-Phenotype (%): 55%
  Total Cell Count: 65
[7]
  Population Apoptotic (%): 82%
  Population Fragmented Nuclei (%): 13%
  Population Healthy Nuclei (%): 68%
  Population Hoechst High Intensity Objects (%): 8%
  Population Membrane Permeable-Phenotype (%): 46%
  Population Mitochondria Different-Phenotype (%): 88%
  Population Mitotic Cells (%): 17%
  Population Normal (%): 91%
  Population Pyknosed Nuclei (%): 17%
  Population Tubulin-Different-Phenotype (%): 100%
  Total Cell Count: 140
[8]
  Population Apoptotic (%): 100%
  Population Fragmented Nuclei (%): 17%
  Population Healthy Nuclei (%): 73%
  Population Membrane Permeable-Phenotype (%): 84%
  Population Mitochondria Different-Phenotype (%): 100%
  Population Mitotic Cells (%): 0%
  Population Pyknosed Nuclei (%): 9%
  Total Cell Count: 71
[9]
  Population Apoptotic (%): 80%
  Population Fragmented Nuclei (%): 18%
  Population Healthy Nuclei (%): 70%
  Population Hoechst High Intensity Objects (%): 4%
  Population Membrane Permeable-Phenotype (%): 10%
  Population Mitochondria Different-Phenotype (%): 32%
  Population Mitotic Cells (%): 19%
  Population Normal (%): 95%
  Population Pyknosed Nuclei (%): 11%
  Population Tubulin-Different-Phenotype (%): 30%
  Total Cell Count: 261
[10]
  Population Apoptotic (%): 25%
  Population Fragmented Nuclei (%): 16%
  Population Healthy Nuclei (%): 77%
  Population Hoechst High Intensity Objects (%): 14%
  Population Membrane Permeable-Phenotype (%): 21%
  Population Mitochondria Different-Phenotype (%): 30%
  Population Mitotic Cells (%): 75%
  Population Normal (%): 85%
  Population Pyknosed Nuclei (%): 5%
  Population Tubulin-Different-Phenotype (%): 37%
  Total Cell Count: 62
[11]
  Population Fragmented Nuclei (%): 24%
  Population Healthy Nuclei (%): 50%
  Population Hoechst High Intensity Objects (%): 7%
  Population Membrane Permeable-Phenotype (%): 76%
  Population Mitochondria Different-Phenotype (%): 91%
  Population Normal (%): 92%
  Population Pyknosed Nuclei (%): 24%
  Total Cell Count: 186
[12]
  Population Apoptotic (%): 100%
  Population Fragmented Nuclei (%): 14%
  Population Healthy Nuclei (%): 72%
  Population Hoechst High Intensity Objects (%): 15%
  Population Membrane Permeable-Phenotype (%): 88%
  Population Mitochondria Different-Phenotype (%): 100%
  Population Mitotic Cells (%): 0%
  Population Normal (%): 84%
  Population Pyknosed Nuclei (%): 12%
  Population Tubulin-Different-Phenotype (%): 100%
  Total Cell Count: 84

## O=C(NCCCC1CCCCC1)c1ccc(CNC(=O)c2cnn(-c3ccccc3)c2C(F)(F)F)cc1 [SR-321]
[1]
  Population Apoptotic (%): 37% [middle of 4 runs]
  Population Healthy Nuclei (%): 74% and 91%
  Population Hoechst High Intensity Objects (%): 6% and 9% and 5%
  Population Membrane Permeable-Phenotype (%): 9% and 7%
  Population Mitotic Cells (%): 66% [middle of 4 runs]
  Population Normal (%): 93% and 90% and 94%
  Population Pyknosed Nuclei (%): 14% and 13% and 7%
  Population Tubulin-Different-Phenotype (%): 15% and 16% and 35%
  Total Cell Count: 181 [middle of 4 runs]
[2]
  Population Healthy Nuclei (%): 89% and 53% and 83% and 88%
  Population Hoechst High Intensity Objects (%): 8% and 21% and 7%
  Population Membrane Permeable-Phenotype (%): 14% and 0% and 12%
  Population Normal (%): 91% and 78% and 92%
  Population Pyknosed Nuclei (%): 5% and 6%
  Population Tubulin-Different-Phenotype (%): 20% and 26%
  Total Cell Count: 89 [middle of 4 runs]
[3]
  Population Apoptotic (%): 40% and 31% and 41%
  Population Fragmented Nuclei (%): 9% [middle of 4 runs]
  Population Healthy Nuclei (%): 71% and 80% and 75% and 86%
  Population Hoechst High Intensity Objects (%): 2% and 4% and 6%
  Population Mitochondria Different-Phenotype (%): 24% and 25% and 20%
  Population Mitotic Cells (%): 60% and 68% and 58%
  Population Normal (%): 97% and 95% and 93%
  Population Pyknosed Nuclei (%): 14% [middle of 4 runs]
  Population Tubulin-Different-Phenotype (%): 15% [middle of 4 runs]
  Total Cell Count: 197 [middle of 4 runs]
[4]
  Population Healthy Nuclei (%): 66% and 69%
  Population Membrane Permeable-Phenotype (%): 5% and 0% and 11%
  Population Mitotic Cells (%): 80% and 50% and 81% and 88%
  Population Normal (%): 73% and 94% and 91% and 92%
  Total Cell Count: 117 [middle of 4 runs]
[5]
  Population Apoptotic (%): 40% and 45% and 15%
  Population Fragmented Nuclei (%): 8% [middle of 4 runs]
  Population Healthy Nuclei (%): 85% and 81% and 79% and 91%
  Population Membrane Permeable-Phenotype (%): 8% and 5% and 10%
  Population Mitotic Cells (%): 60% and 54% and 84%
  Population Normal (%): 94% and 96% and 98%
  Population Pyknosed Nuclei (%): 7% and 9% and 8%
  Population Tubulin-Different-Phenotype (%): 19% [middle of 4 runs]
  Total Cell Count: 233 [middle of 4 runs]
[6]
  Population Healthy Nuclei (%): 66% and 82% and 74% and 94%
  Population Membrane Permeable-Phenotype (%): 4% and 3% and 0% and 7%
  Population Mitochondria Different-Phenotype (%): 19% [middle of 4 runs]
  Population Mitotic Cells (%): 100% and 40%
  Population Normal (%): 85% and 95% and 89% and 97%
  Population Tubulin-Different-Phenotype (%): 30% and 22%
  Total Cell Count: 88 [middle of 4 runs]
[7]
  Population Apoptotic (%): 44% and 36% and 21%
  Population Healthy Nuclei (%): 71% and 75% and 74% and 89%
  Population Hoechst High Intensity Objects (%): 2% and 4%
  Population Membrane Permeable-Phenotype (%): 5% [middle of 4 runs]
  Population Mitochondria Different-Phenotype (%): 19% and 17%
  Population Mitotic Cells (%): 55% and 63% and 78%
  Population Normal (%): 97% and 95%
  Population Pyknosed Nuclei (%): 15% and 16% and 6%
  Population Tubulin-Different-Phenotype (%): 12% [middle of 4 runs]
  Total Cell Count: 232 [middle of 4 runs]
[8]
  Population Healthy Nuclei (%): 67% and 65% and 86%
  Population Mitotic Cells (%): 50% and 66% and 88%
  Population Normal (%): 93% and 81% and 92% and 96%
  Population Pyknosed Nuclei (%): 11% and 14%
  Total Cell Count: 124 [middle of 4 runs]
[9]
  Population Apoptotic (%): 33% and 45% and 47%
  Population Fragmented Nuclei (%): 5% and 9%
  Population Healthy Nuclei (%): 88% and 86%
  Population Hoechst High Intensity Objects (%): 1%
  Population Membrane Permeable-Phenotype (%): 2%
  Population Mitochondria Different-Phenotype (%): 11% and 8%
  Population Mitotic Cells (%): 66% and 54% and 52%
  Population Normal (%): 98%
  Population Pyknosed Nuclei (%): 7%
  Population Tubulin-Different-Phenotype (%): 23% and 19%
  Total Cell Count: 217 and 382 and 367
[10]
  Population Fragmented Nuclei (%): 4% and 7% and 6%
  Population Healthy Nuclei (%): 85% and 87%
  Population Hoechst High Intensity Objects (%): 6% and 3% and 8%
  Population Membrane Permeable-Phenotype (%): 6% and 5% and 4%
  Population Mitochondria Different-Phenotype (%): 18% and 10% and 15%
  Population Normal (%): 93% and 96% and 92%
  Population Pyknosed Nuclei (%): 10% and 4% and 6%
  Population Tubulin-Different-Phenotype (%): 42% and 18% and 27%
  Total Cell Count: 118 and 104 and 109
[11]
  Population Apoptotic (%): 50% and 43% and 45%
  Population Fragmented Nuclei (%): 9% and 10% and 8%
  Population Healthy Nuclei (%): 72% and 74% and 78%
  Population Hoechst High Intensity Objects (%): 3% and 2%
  Population Membrane Permeable-Phenotype (%): 3% and 2%
  Population Mitochondria Different-Phenotype (%): 16% and 11% and 7%
  Population Mitotic Cells (%): 49% and 56% and 54%
  Population Normal (%): 96% and 97%
  Population Pyknosed Nuclei (%): 18% and 14% and 13%
  Population Tubulin-Different-Phenotype (%): 10% and 4% and 12%
  Total Cell Count: 425 and 284 and 300
[12]
  Population Apoptotic (%): 61% and 60% and 57%
  Population Fragmented Nuclei (%): 18% and 16% and 20%
  Population Healthy Nuclei (%): 61% and 77% and 62%
  Population Membrane Permeable-Phenotype (%): 12% and 6% and 5%
  Population Mitochondria Different-Phenotype (%): 24% and 22% and 17%
  Population Mitotic Cells (%): 38% and 40% and 42%
  Population Normal (%): 82% and 94% and 91%
  Population Tubulin-Different-Phenotype (%): 16% and 15% and 17%
  Total Cell Count: 125 and 91 and 127
